For assay [1], the system named is Candida albicans. The assay is described as follows: Synergistic antifungal activity against Candida albicans 9884 assessed as fluconazole MIC incubated for 48 hrs in presence of fluconazole by microdilution assay (reference value: fluconazole alone MIC = >[…] ug/ml). Format: functional.
Assay [2] relates to Candida albicans. The assay is described as follows: Synergistic antifungal activity against Candida albicans 4108 assessed as fluconazole MIC incubated for 48 hrs in presence of fluconazole by microdilution assay (reference value: fluconazole alone MIC = >[…] ug/ml). It counts as functional. On the technique in general: In broth dilution the organism is exposed to a series of concentrations in liquid medium.

The subject of assay [3] is Candida albicans. Kind of assay: Synergistic antifungal activity against Candida albicans 9884 assessed as potentiation of fluconazole antifungal activity by measuring FICI incubated for 48 hrs in presence of fluconazole by checkerboard microdilution assay. It counts as functional. The gist of the method: (§1)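 Checkerboard broth microdilution per CLSI M27-A3 (modified), clinical Candida isolates. 48 h at 35 °C; OD630 read with background subtracted. MIC80 = 80% growth inhibition; FICI ≤0.5 synergy, >4 antagonism.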

The next assay deals with Candida tropicalis. The assay is described as follows: Synergistic antifungal activity against Candida tropicalis assessed as potentiation of ITC antifungal activity by measuring ITC incubated for 48 hrs in presence of fluconazole by checkerboard microdilution assay. It counts as functional, organism-based.
The subject of assay [4] is Candida albicans. The assay is described as follows: Synergistic antifungal activity against Candida albicans 9172 assessed as potentiation of fluconazole antifungal activity by measuring FICI incubated for 48 hrs in presence of fluconazole by checkerboard microdilution assay. It counts as functional. The gist of the method: as §1
Assay [5] relates to Pichia kudriavzevii. Kind of assay: Synergistic antifungal activity against Candida krusei 10153 incubated for 48 hrs in presence of fluconazole by microdilution assay. Format: functional. The gist of the method:
(§2)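 Checkerboard broth microdilution per CLSI M27-A3 (modified), clinical Candida isolates. Exponential cells in RPMI 1640 (MOPS-buffered) at 10³ cells/mL; fluconazole 0.25–64 μg/mL crossed with test compound 2–64 μg/mL (final). 48 h at 35 °C; OD630 read with background subtracted. MIC80 = 80% growth inhibition; FICI ≤0.5 synergy, >4 antagonism.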

For assay [6], the system named is Candida albicans. Kind of assay: Antifungal activity against Candida albicans 0304103 infected in ICR mouse model of candidiasis assessed as reduction in kidney fungal burden at 10 mg/kg, ip dosed 24 hrs post infection and measured after 5 days. The conditions noted are these: time 5.0 day. It counts as functional, organism-based.
The subject of assay [7] is Candida albicans. Kind of assay: Antifungal activity against Candida albicans 0304103 infected in ICR mouse model of candidiasis assessed as reduction in morphological changes of budded-to-hyphal transition at 10 mg/kg, ip dosed 24 hrs post infection and co-treated with 1 mg/kg, ip fluconazole and measured after 5 days by H and E staining based microscopical analysis. It counts as functional, organism-based. The conditions noted are these: time 5.0 day. The gist of the method: (§3)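 Two ICR mice per group, infected and treated as in the kidney burden model (IV 5 × 10⁵ C. albicans 0304103; IP compound 10 mg/kg, fluconazole 1 mg/kg, or combination, 5 days). Kidneys fixed in 4% paraformaldehyde, paraffin-embedded, 4 μm sections, H&E stained, examined at 40× and 200×.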

In assay [8] the test system is Candida albicans. Kind of assay: Inhibition of biofilm formation in Candida albicans 0304103 at 64 ug/ml incubated for 24 hrs in presence of fluconazole by XTT reduction assay. Format: functional, organism-based. Conditions: dose 64.0 µg/ml. The gist of the method: (§4)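 C. albicans 0304103 at 1.0 × 10⁶ CFU/mL in RPMI 1640 allowed to adhere 90 min at 37 °C, washed with PBS, then fresh medium with fluconazole 2–32 μg/mL and/or compound 0.12–64 μg/mL added; 24 h at 37 °C. Biofilm metabolic activity by XTT reduction, OD490. Three independent experiments.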
For orientation: Formazan colour is commonly taken as a measure of viable cells.

The test system of assay [9] is Candida albicans. The assay is described as follows: Synergistic antifungal activity against azole-resistant Candida albicans assessed as potentiation of VRC antifungal activity by measuring VRC incubated for 48 hrs in presence of fluconazole by checkerboard microdilution assay. Format: functional.
For assay [10], the system named is Candida albicans. Kind of assay: Inhibition of HDAC in Candida albicans supernatants using Boc-Lys(Ac)-AMC substrate incubated for 18 hrs by fluorescence based assay. The gist of the method: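 Fungal whole-cell HDAC assay: C. albicans converted to protoplasts by snailase/mercaptoethanol (37 °C, 3 h), resuspended in PBS; compound 1–100 μM final, 35 °C 12 h, then Boc-Lys(Ac)-AMC 33 μM, 37 °C 6 h. Stopped with trypsin/Nonidet P-40 buffer, 37 °C 2 h; fluorescence Ex 360/Em 460 nm. Inhibition vs control after blank subtraction; three independent experiments.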

Assay [11] concerns Cryptococcus neoformans. The assay is described as follows: Synergistic antifungal activity against Cryptococcus neoformans assessed as potentiation of VRC antifungal activity by measuring VRC incubated for 48 hrs in presence of fluconazole by checkerboard microdilution assay. Format: functional, organism-based.
Assay [12] has as its system Candida albicans. Kind of assay: microbe, parasite or virus in culture. The conditions noted are these: Candida albicans, 0304103; time 48 hrs; read-out: MIC80. Format: functional, 0304103.
The test system of assay [13] is Candida albicans. Kind of assay: Synergistic antifungal activity against Candida albicans 10061 assessed as fluconazole MIC incubated for 48 hrs in presence of fluconazole by microdilution assay (reference value: fluconazole alone MIC = >[…] ug/ml). Format: functional.
For assay [14], the system named is Candida albicans. The assay is described as follows: Antifungal activity against Candida albicans 0304103 infected in ICR mouse model of candidiasis assessed as reduction in morphological changes of budded-to-hyphal transition at 10 mg/kg, ip dosed 24 hrs post infection and measured after 5 days by H and E staining based microscopical analysis. The conditions noted are these: time 5.0 day. Format: functional, organism-based. In outline:
as §3

Another assay deals with [Candida] auris. The assay is described as follows: Synergistic antifungal activity against Candida auris assessed as potentiation of ITC antifungal activity by measuring ITC incubated for 48 hrs in presence of fluconazole by checkerboard microdilution assay. It counts as functional, organism-based. Conditions: Candidozyma auris.
In assay [15] the test system is Candida albicans. The assay is described as follows: Up-regulation of MDR1 mRNA expression in Candida albicans 0304103 at 32 ug/ml incubated for 24 hrs by RT-PCR analysis. Format: functional. Conditions: dose 32.0 µg/ml. In outline: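 Cells from a 1 × 10⁶ cells/mL starting suspension were split into DMSO control, FLC 32 μg/mL, test compound 32 μg/mL and combination (32 + 32 μg/mL) groups, then incubated 24 h at 35 °C in YEPD. Total RNA was extracted and reverse-transcribed. Real-time PCR ran 40 cycles (95 °C 5 s, 60 °C 34 s). Fold change was calculated by 2^−ΔΔCt against ACT1.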

For another assay, the system named is Nakaseomyces glabratus. The assay is described as follows: Synergistic antifungal activity against Candida glabrata assessed as potentiation of VRC antifungal activity by measuring VRC incubated for 48 hrs in presence of fluconazole by checkerboard microdilution assay. It counts as functional, organism-based.
Assay [16] has as its system Cryptococcus neoformans. Kind of assay: Synergistic antifungal activity against Cryptococcus neoformans assessed as potentiation of ITC antifungal activity by measuring ITC incubated for 48 hrs in presence of fluconazole by checkerboard microdilution assay. Format: functional, organism-based.
Assay [17] concerns Pichia kudriavzevii. Kind of assay: Synergistic antifungal activity against Candida krusei 10153 assessed as fluconazole MIC incubated for 48 hrs in presence of fluconazole by microdilution assay (reference value: fluconazole alone MIC = […] ug/ml). It counts as functional.
For assay [18], the system named is Pichia kudriavzevii. Kind of assay: Synergistic antifungal activity against Candida krusei 10153 assessed as potentiation of fluconazole antifungal activity by measuring FICI incubated for 48 hrs in presence of fluconazole by checkerboard microdilution assay. It counts as functional. The gist of the method:
as §1

The test system of assay [19] is Candida albicans. Kind of assay: Synergistic antifungal activity against Candida albicans 0304103 at 32 ug/ml incubated for 48 hrs in presence of 32 ug/ml fluconazole by microdilution assay. Format: functional, organism-based. The conditions noted are these: dose 32.0 µg/ml.
For assay [20], the system named is Candida albicans. Kind of assay: Antifungal activity against Candida albicans 4108 incubated for 48 hrs by microdilution assay. It counts as functional. In outline: as §2
Assay [21] concerns Candida albicans. The assay is described as follows: Inhibition of biofilm formation in Candida albicans 0304103 at 0.12 to 64 ug/ml incubated for 24 hrs by XTT reduction assay. It counts as functional, organism-based. The conditions noted are these: dose 0.12-64 µg/ml. The gist of the method: as §4

The structures appear in SMILES notation. Converted amounts (≈) assume the structure as drawn. The source made the active and inactive calls. No cut-off for these calls is given here.

Turning to `O=C(Cc1ccc(OCCCn2c3c(c4cccc(Cl)c42)CCNC3)cc1)NO`, the MIC80 was 0.5 µg/mL in the assay with Candida albicans [1]; 0.25 µg/mL in the assay with Candida albicans [2]; 8 µg/mL in the assay with Pichia kudriavzevii [5]; 0.25 µg/mL (≈ 0.604 µM) in the assay on Candida albicans [12]; 2 µg/mL with Candida albicans [13]; 8 µg/mL in the assay on Pichia kudriavzevii [17]. In the assay with Candida albicans [20], this molecule returned an MIC80 of 64 µg/mL (≈ 155 µM). The “fractional inhibitory concentration index (FICI)” value turned out to be 0.039 in the assay on Candida albicans [3], 0.039 with Candida albicans [4], 0.035 in the assay on Candida albicans [9] and 0.25 with Pichia kudriavzevii [18]. Further, the result (in the assay on Candida tropicalis; in the assay with Candida albicans [7]; in assay [Candida] auris; in the assay with Candida albicans [15]; in the assay on Nakaseomyces glabratus; in the assay with Candida albicans [19]) was Active. For the same molecule, the outcome in the assay on Candida albicans [6], in the assay on Cryptococcus neoformans [11], in the assay on Candida albicans [14] and in the assay with Cryptococcus neoformans [16] was inactive. For the same molecule, the inhibition result in the assay with Candida albicans [8] and with Candida albicans [10] was “Active” in each case. Also, in the assay on Candida albicans [21], the inhibition result is “inactive”.

For the origin of these results see ChEMBL document CHEMBL4706641, “Novel Carboline Fungal Histone Deacetylase (HDAC) Inhibitors for Combinational Treatment of Azole-Resistant Candidiasis” (J Med Chem, 2021).
